Test results from ChEMBL document CHEMBL4028895, “Structure-Activity Relationships and Biological Characterization of a Novel, Potent, and Serum Stable C-X-C Chemokine Receptor Type 4 (CXCR4) Antagonist” (J Med Chem, 2017).
One block for each molecule: values may come before it. Calls of active or inactive are those of the source. No cut-off for these calls is given here. Positions of bridges follow the written chain, without caps; N, C: chain ends. Non-standard residues stand in square brackets, D forms with d. Residues, ends and D or L forms follow the SMILES beside them. 2Nal = N[C@@H](Cc1ccc2ccccc2c1)C(=O)O; Pen = CC(C)(S)[C@H](N)C(=O)O

How the values were obtained:
[1] = target: T1, C-X-C chemokine receptor type 4 (Homo sapiens, UniProt P61073); test: Inhibition of anti-CXCR4 PE antibody clone 12G5 binding to CXCR4 in human CCRF-CEM cells preincubated for 30 mins followed by anti-CXCR4 PE antibody clone 12G5 addition measured after 30 mins by flow cytometric method; type: cell-based
How it was run: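 5×10^5 CCRF-CEM cells (human T leukemia, CXCR4-overexpressing) were preincubated with peptide (10 pM–10 μM) in PBS with 0.2% BSA and 0.1% NaN3 for 30 min at 37 °C, 5% CO2. They were then labeled 30 min with anti-CXCR4 PE antibody (clone 12G5) and read by flow cytometry.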

Serum [2] = test: Drug level in 90% human serum treated with (4R,7S,10S,13S,16R)-16-((S)-2-((S)-2-amino-5-guanidinopentanamido)propanamido)-7,10-dibenzyl-13-(3-guanidinopropyl)-6,9,12,15-tetraoxo-1,2-dithia-5,8,11,14-tetraazacycloheptadecane-4-carboxylic acid at 1 mM after 15 mins by ESI-RP-HPLC method; type: ADME, cell-free; conditions: 0.25 h, 1000 µM
How it was run: (§1)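 Peptide water solution (1 mM, 10 μL) mixed with 90 μL human serum, giving 0.1 mM peptide in 90% serum, at 37 °C. Aliquots taken at 0, 15, 30, 60, 90 and 120 min. Proteins precipitated with ACN (0.1% TFA) and spun 12 000 rpm, 15 min, 4 °C. Supernatant run on ESI-RP-HPLC; relative amount from A230 peak integration.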

[3] = Metabolic stability in 90% human serum assessed as parent compound remaining at 1 mM measured at 120 mins by ESI-RP-HPLC method; type: ADME, cell-free; conditions: read-out: Stability; how it was run: as §1
[4] = Metabolic stability in 90% human serum assessed as parent compound remaining at 1 mM measured at 60 mins by ESI-RP-HPLC method; type: ADME, cell-free; conditions: read-out: Stability; how it was run: as §1
[5] = Metabolic stability in 90% human serum assessed as parent compound remaining at 1 mM measured at 15 mins by ESI-RP-HPLC method; type: ADME, cell-free; conditions: read-out: Stability; how it was run: as §1
[6] = Metabolic stability in 90% human serum assessed as parent compound remaining at 1 mM measured at 30 mins by ESI-RP-HPLC method; type: ADME, cell-free; conditions: read-out: Stability; how it was run: as §1
[7] = Metabolic stability in 90% human serum assessed as parent compound remaining at 1 mM measured at 90 mins by ESI-RP-HPLC method; type: ADME, cell-free; conditions: read-out: Stability; how it was run: as §1
[8] = target: T1, C-X-C chemokine receptor type 4; conditions: 10 nM
[9] = target: T1, C-X-C chemokine receptor type 4; test: Displacement of [125I]-CXCL12 from CXCR4 in human CCRF-CEM cells after 1 hr by gamma counting method; type: cell-based
How it was run: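 CCRF-CEM cells suspended in binding buffer (PBS, 5 mM MgCl2, 1 mM CaCl2, 0.25% BSA, pH 7.4) with competitor from 10 pM to 10 μM and 60 pM 125I-CXCL12 (2200 Ci/mmol) tracer. Bound radioactivity counted on a γ counter after 1 h at 4 °C, expressed as percent of total counts. One-site fit gave IC50; mean ± SD of three experiments.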

[10] = target: T1, C-X-C chemokine receptor type 4; conditions: 1 to 100 nM
[11] = target: Atypical chemokine receptor 3 (Homo sapiens) (UniProt P25106); test: Inhibition of anti-CXCR7 APC antibody clone 11G8 binding to CXCR7 in human MCF7 cells at 0.01 to 10 uM preincubated for 30 mins followed by anti-CXCR7 APC antibody clone 11G8 addition measured after 30 mins by flow cytometric method; type: cell-based
How it was run: (§2)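 Selectivity runs: peptide preincubated 30 min at 37 °C, 5% CO2 in PBS with 0.2% BSA and 0.1% NaN3, then cells labeled with receptor antibody and read by flow cytometry. CXCR3: COLO205 colorectal cells, anti-CXCR3 FITC antibody. CXCR7: MCF-7 breast cells, anti-CXCR7 APC antibody (clone 11G8). Results given as mean ± SD.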

[12] = target: T1, C-X-C chemokine receptor type 4; conditions: 10 nM; remark: listed apart in the source
[13] = target: T1, C-X-C chemokine receptor type 4; conditions: 10 nM; remark: listed apart in the source
[14] = target: T2, C-X-C chemokine receptor type 3 (Homo sapiens) (UniProt P49682); test: Inhibition of anti-CXCR3 FITC antibody clone 1C6/clone 49801 binding to CXCR3 in human COLO205 cells at 0.01 to 10 uM preincubated for 30 mins followed by anti-CXCR3 FITC antibody clone 1C6/clone 49801 addition measured after 30 mins by flow cytometric method; type: cell-based; how it was run: as §2
T2 sequence (whole entry): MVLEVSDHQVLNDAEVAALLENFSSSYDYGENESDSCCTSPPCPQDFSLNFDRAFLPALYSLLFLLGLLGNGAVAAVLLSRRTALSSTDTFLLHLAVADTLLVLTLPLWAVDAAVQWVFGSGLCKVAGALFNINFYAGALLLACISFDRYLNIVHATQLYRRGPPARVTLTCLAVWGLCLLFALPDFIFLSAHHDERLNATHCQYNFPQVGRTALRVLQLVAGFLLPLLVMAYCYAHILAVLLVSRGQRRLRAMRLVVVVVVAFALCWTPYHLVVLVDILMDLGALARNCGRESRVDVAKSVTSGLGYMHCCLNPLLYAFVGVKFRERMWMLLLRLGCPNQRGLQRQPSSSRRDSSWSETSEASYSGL

Serum [15] = test: Drug level in 90% human serum treated with (4R,7S,10S,13S,16R)-16-((S)-2-((S)-2-amino-5-guanidinopentanamido)propanamido)-7,10-dibenzyl-13-(3-guanidinopropyl)-6,9,12,15-tetraoxo-1,2-dithia-5,8,11,14-tetraazacycloheptadecane-4-carboxylic acid at 1 mM after 30 mins by ESI-RP-HPLC method; type: ADME, cell-free; conditions: 0.5 h, 1000 µM; how it was run: as §1

T1 sequence (P61073 whole entry): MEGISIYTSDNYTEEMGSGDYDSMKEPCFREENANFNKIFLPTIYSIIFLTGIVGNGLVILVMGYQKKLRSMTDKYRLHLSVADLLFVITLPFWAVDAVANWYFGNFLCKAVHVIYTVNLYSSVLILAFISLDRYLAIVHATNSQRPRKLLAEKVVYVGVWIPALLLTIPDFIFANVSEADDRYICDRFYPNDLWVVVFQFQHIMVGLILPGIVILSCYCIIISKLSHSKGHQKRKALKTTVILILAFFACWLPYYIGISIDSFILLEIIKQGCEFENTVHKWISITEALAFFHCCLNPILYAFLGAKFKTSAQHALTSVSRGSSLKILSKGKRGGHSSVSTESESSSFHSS
Sequence of Atypical chemokine receptor 3 (Homo sapiens) (P25106 whole entry): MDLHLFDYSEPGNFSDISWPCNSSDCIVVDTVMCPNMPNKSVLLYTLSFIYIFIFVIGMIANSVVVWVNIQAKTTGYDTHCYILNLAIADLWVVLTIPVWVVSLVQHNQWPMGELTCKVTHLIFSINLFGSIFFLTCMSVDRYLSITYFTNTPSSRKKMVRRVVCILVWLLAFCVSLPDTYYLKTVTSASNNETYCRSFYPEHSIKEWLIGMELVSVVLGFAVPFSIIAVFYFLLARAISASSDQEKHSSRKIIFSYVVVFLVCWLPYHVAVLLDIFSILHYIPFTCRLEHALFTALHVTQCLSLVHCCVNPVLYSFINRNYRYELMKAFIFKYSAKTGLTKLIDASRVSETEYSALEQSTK

IC50 [1]: > 10000 nM
Compound: CC(=O)N[C@@H](CCCNC(=N)N)C(=O)N[C@@H](C)C(=O)N[C@@H]1CSSC(C)(C)[C@@H](C(=O)O)NC(=O)[C@H](Cc2ccccc2)NC(=O)[C@H](Cc2cnc[nH]2)NC(=O)[C@H](CCCNC(=N)N)NC1=O

IC50 [1]: 40 nM
Compound: CC(=O)N[C@@H](CCCNC(=N)N)C(=O)N[C@@H](C)C(=O)N[C@@H]1CSSC(C)(C)[C@@H](C(=O)O)NC(=O)[C@H](Cc2ccccc2)NC(=O)[C@H](Cc2ccccc2)NC(=O)[C@H](CCCNC(=N)N)NC1=O

IC50 [1]: 360 nM
Compound: CC(=O)N[C@@H](CCCNC(=N)N)C(=O)N[C@@H](C)C(=O)N[C@@H]1CSSC(C)(C)[C@@H](C(=O)O)NC(=O)[C@H](Cc2ccc(O)cc2)NC(=O)[C@H](Cc2ccccc2)NC(=O)[C@H](CCCNC(=N)N)NC1=O

IC50 [1]: 210 nM
Compound: CC(=O)N[C@@H](CCCNC(=N)N)C(=O)N[C@@H](C)C(=O)N[C@@H]1CSSC(C)(C)[C@@H](C(=O)O)NC(=O)[C@H](Cc2ccccc2)NC(=O)[C@H](Cc2ccc([N+](=O)[O-])cc2)NC(=O)[C@H](CCCNC(=N)N)NC1=O

IC50 [1]: 70 nM
Compound: CC(=O)N[C@@H](CCCNC(=N)N)C(=O)N[C@@H](C)C(=O)N[C@@H]1CSSC(C)(C)[C@@H](C(=O)O)NC(=O)[C@H](Cc2ccccc2)NC(=O)[C@H](Cc2ccc(Cl)cc2)NC(=O)[C@H](CCCNC(=N)N)NC1=O

IC50 [1]: 2140 nM
Compound: CC(=O)N[C@@H](CCCNC(=N)N)C(=O)N[C@@H](C)C(=O)N[C@@H]1CSSC(C)(C)[C@@H](C(=O)O)NC(=O)[C@H](Cc2ccccc2)NC(=O)[C@H](Cc2ccc(O)cc2)NC(=O)[C@H](CCCNC(=N)N)NC1=O

IC50 [1]: 6 nM
Compound: CC(=O)N[C@@H](CCCNC(=N)N)C(=O)N[C@@H](C)C(=O)N[C@@H]1CSSC(C)(C)[C@@H](C(=O)O)NC(=O)[C@H](Cc2cnc[nH]2)NC(=O)[C@H](Cc2ccccc2)NC(=O)[C@H](CCCNC(=N)N)NC1=O

IC50 [1]: > 10000 nM
Compound: CC(=O)N[C@@H](CCCNC(=N)N)C(=O)N[C@@H](C)C(=O)N[C@@H]1CSSC(C)(C)[C@@H](C(=O)O)NC(=O)[C@H](Cc2ccc([N+](=O)[O-])cc2)NC(=O)[C@H](Cc2ccccc2)NC(=O)[C@H](CCCNC(=N)N)NC1=O

IC50 [1]: 3690 nM
Compound: CC(=O)N[C@@H](CCCNC(=N)N)C(=O)N[C@@H](C)C(=O)N[C@@H]1CSSC(C)(C)[C@@H](C(=O)O)NC(=O)[C@H](Cc2ccccc2)NC(=O)[C@H](Cc2cccc3ccccc23)NC(=O)[C@H](CCCNC(=N)N)NC1=O

IC50 [1]: 1250 nM
Compound: CC(=O)N[C@@H](CCCNC(=N)N)C(=O)N[C@@H](C)C(=O)N[C@@H]1CSSC(C)(C)[C@@H](C(=O)O)NC(=O)[C@H](Cc2ccc(Cl)cc2)NC(=O)[C@H](Cc2ccccc2)NC(=O)[C@H](CCCNC(=N)N)NC1=O

inhibition [10]: Active | remaining at 2 h, 1000 µM [3]: 100% | inhibition [11]: inactive | IC50 [1]: 1.5 nM | inhibition [12]: Active | remaining at 1 h, 1000 µM [4]: 100% | remaining at 0.25 h, 1000 µM [5]: 100% | inhibition [13]: inactive | remaining at 0.5 h, 1000 µM [6]: 100% | inhibition [14]: inactive | remaining at 1.5 h, 1000 µM [7]: 100%
Compound: CC(=O)N[C@@H](CCCNC(=N)N)C(=O)N[C@@H](C)C(=O)N[C@@H]1CSSC(C)(C)[C@@H](C(=O)O)NC(=O)[C@H](Cc2cnc[nH]2)NC(=O)[C@H](Cc2ccc3ccccc3c2)NC(=O)[C@H](CCCNC(=N)N)NC1=O (Ac-RA[dC]R[2Nal]H[Pen]-OH; disulfide 3-7)

Continued, molecule first:

Compound: CC(=O)N[C@@H](CCCNC(=N)N)C(=O)N[C@@H](C)C(=O)N[C@H]1C(=O)N[C@@H](CCCNC(=N)N)C(=O)N[C@@H](Cc2ccccc2)C(=O)N[C@@H](Cc2ccccc2)C(=O)N[C@H](C(=O)O)C(C)(C)SSC1(C)C
IC50 [1]: 1530 nM

Compound: C[C@H](N)C(=O)N[C@H]1CSSC[C@@H](C(=O)O)NC(=O)[C@H](Cc2ccccc2)NC(=O)[C@H](Cc2ccccc2)NC(=O)[C@H](CCCNC(=N)N)NC1=O (H-ACRFFC-OH; disulfide 2-6)
Drug metabolism (Serum [2]): Metabolite_Detected

Compound: C[C@H](NC(=O)[C@@H](N)CCCNC(=N)N)C(=O)N[C@H]1CSSC[C@@H](C(=O)O)NC(=O)[C@H](Cc2ccccc2)NC(=O)[C@H](Cc2ccccc2)NC(=O)[C@H](CCCNC(=N)N)NC1=O (H-RACRFFC-OH; disulfide 3-7)
remaining at 2 h, 1000 µM [3]: 0% | IC50 [1]: 6200 nM | remaining at 1 h, 1000 µM [4]: 0% | remaining at 0.25 h, 1000 µM [5]: 67% | remaining at 0.5 h, 1000 µM [6]: 0% | remaining at 1.5 h, 1000 µM [7]: 0%

Compound: CC(=O)N[C@@H](CCCNC(=N)N)C(=O)N[C@@H](C)C(=O)N[C@H]1C(=O)N[C@@H](CCCNC(=N)N)C(=O)N[C@@H](Cc2ccccc2)C(=O)N[C@@H](Cc2ccccc2)C(=O)N[C@H](C(=O)O)CSSC1(C)C
IC50 [1]: > 10000 nM

Compound: c1cc(CN2CCCNCCNCCCNCC2)ccc1CN1CCCNCCNCCCNCC1
inhibition [8]: inactive

Compound: CC(=O)N[C@@H](CCCNC(=N)N)C(=O)N[C@@H](C)C(=O)N[C@@H]1CSSC[C@@H](C(=O)O)NC(=O)[C@H](Cc2ccccc2)NC(=O)[C@H](Cc2ccccc2)NC(=O)[C@H](CCCNC(=N)N)NC1=O (Ac-RA[dC]RFFC-OH; disulfide 3-7)
IC50 [1]: 53 nM | IC50 [9]: 338 nM

Compound: CC(=O)N[C@@H](CCCNC(=N)N)C(=O)N[C@@H](C)C(=O)N[C@@H]1CSSC(C)(C)[C@@H](C(=O)O)NC(=O)[C@H](Cc2ccccc2)NC(=O)[C@H](Cc2ccc3ccccc3c2)NC(=O)[C@H](CCCNC(=N)N)NC1=O
IC50 [1]: 22 nM

Compound: CC(=O)N[C@@H](CCCNC(=N)N)C(=O)N[C@@H](C)C(=O)N[C@@H]1CSSC(C)(C)[C@@H](C(=O)O)NC(=O)[C@H](Cc2cccc3ccccc23)NC(=O)[C@H](Cc2ccccc2)NC(=O)[C@H](CCCNC(=N)N)NC1=O
IC50 [1]: 180 nM

Compound: CC(=O)N[C@@H](CCCNC(=N)N)C(=O)N[C@@H](C)C(=O)N[C@@H]1CSSC(C)(C)[C@@H](C(=O)O)NC(=O)[C@H](Cc2ccc3ccccc3c2)NC(=O)[C@H](Cc2ccccc2)NC(=O)[C@H](CCCNC(=N)N)NC1=O
IC50 [1]: 1800 nM

Compound: N=C(N)NCCC[C@@H]1NC(=O)[C@@H](N)CSSC[C@@H](C(=O)O)NC(=O)[C@H](Cc2ccccc2)NC(=O)[C@H](Cc2ccccc2)NC1=O (H-CRFFC-OH; disulfide 1-5)
Drug metabolism (Serum [15]): Metabolite_Detected
